For series [1], the system named is Trypanosoma cruzi. Nature of the series: Trypanocidal activity against Trypanosoma cruzi Tulahuen trypomastigotes assessed as reduction in parasites after 24 to 48 hrs by trypan blue assay. It counts as functional. The method, boiled down:
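Bloodstream trypomastigotes were incubated at 37 °C in culture medium alone or with increasing doses for 24, 48 and 72 h. Parasite death was scored as percentage by trypan blue exclusion. Results are means ± SD of three independent experiments.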

Series [2] deals with Trypanosoma cruzi. Nature of the series: Trypanocidal activity against Trypanosoma cruzi Tulahuen amastigotes infected in BALB/C mouse bone marrow derived macrophages assessed as parasite infected macrophages at 200 uM treated for 24 hrs followed by compound washout measured after 48 hrs by immunofluorescence assay (reference value: 26.84 +/- 7.81%). The format is functional.

Series [3] has as its system Trypanosoma cruzi. As to the kind of experiment: Trypanocidal activity against Trypanosoma cruzi Tulahuen amastigotes infected in BALB/C mouse bone marrow derived macrophages assessed as parasite infected macrophages at 1500 uM treated for 24 hrs followed by compound washout measured after 48 hrs by immunofluorescence assay (reference value: 26.84 +/- 7.81%). The format is functional.

In series [4] the test system is Trypanosoma cruzi. As to the kind of experiment: Trypanocidal activity against Trypanosoma cruzi Tulahuen amastigotes infected in BALB/C mouse bone marrow derived macrophages assessed as endocytic index at 2 uM treated for 24 hrs followed by compound washout measured after 48 hrs by immunofluorescence assay (reference value: 213.66 +/- 58.79). It counts as functional.

Series [5] has as its system Trypanosoma cruzi. Nature of the series: Trypanocidal activity against Trypanosoma cruzi Tulahuen amastigotes infected in BALB/C mouse bone marrow derived macrophages assessed as endocytic index at 20 uM treated for 24 hrs followed by compound washout measured after 48 hrs by immunofluorescence assay (reference value: 213.66 +/- 58.79). The format is functional.
Series [6] relates to Trypanosoma cruzi. Nature of the series: Trypanocidal activity against Trypanosoma cruzi Tulahuen amastigotes infected in BALB/C mouse bone marrow derived macrophages assessed as endocytic index at 400 uM treated for 24 hrs followed by compound washout measured after 48 hrs by immunofluorescence assay (reference value: 213.66 +/- 58.79). The format is functional.
Series [7] relates to Trypanosoma cruzi. As to the kind of experiment: Trypanocidal activity against Trypanosoma cruzi Tulahuen amastigotes infected in BALB/C mouse bone marrow derived macrophages assessed as endocytic index at 800 uM treated for 24 hrs followed by compound washout measured after 48 hrs by immunofluorescence assay (reference value: 213.66 +/- 58.79). The format is functional.
Series [8] in a line: Cytotoxicity against BALB/C mouse BMDM assessed as reduction in cell viability at 0.2 to 2000 uM after 24 hrs by trypan blue exclusion assay. It counts as cell-based. A digest of the protocol: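 Mammalian cells (human PBMC, Swan 71, Jurkat; bone marrow-derived macrophages; J774) were exposed to 3-HK at 0.2 to 2000 μM for 24 h. Viability was then scored by trypan blue exclusion.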

Series [9] is described as follows: Induction of apoptosis in BALB/C mouse BMDM assessed as cells with hypodiploid DNA content at 20 uM after 24 hrs by FITC/propidium iodide staining based flow cytometric analysis (reference value: 29.9%). The format is functional.
The nature of series [10]: Induction of apoptosis in BALB/C mouse BMDM assessed as cells with hypodiploid DNA content at 1200 uM after 24 hrs by FITC/propidium iodide staining based flow cytometric analysis (reference value: 29.9%). The format is functional. In general terms: Flow cytometry measures light scatter and fluorescence of single cells or particles in a stream.
Series [11] in a line: Induction of apoptosis in BALB/C mouse BMDM assessed as cells with hypodiploid DNA content at 4000 uM after 24 hrs by FITC/propidium iodide staining based flow cytometric analysis (reference value: 29.9%). It counts as functional.
The subject of another series is Candida albicans. As to the kind of experiment: Antimicrobial activity against Candida albicans ATCC10231 after 10 to 20 hrs. It counts as functional.

Broadly, the IC50 is the concentration at which inhibition is half-maximal.

Regarding `Nc1c(O)cccc1C(=O)C[C@H](N)C(=O)O`, the IC50 was 200 to 1200 µM with Trypanosoma cruzi [1] and 30 to 137 µM in the series on Candida albicans. Moreover, the Activity was 7.76% with Trypanosoma cruzi [2]; 18.07% with Trypanosoma cruzi [3]; 60.59 with Trypanosoma cruzi [4]; 51.74 in the series on Trypanosoma cruzi [5]; 89.81 in the series on Trypanosoma cruzi [6]; 99.39 with Trypanosoma cruzi [7]. The Activity entry is given as “Non-Toxic” in [8], 25.9% in series [9], 26.3% in [10] and 30.9% in series [11].

(Values after ChEMBL document CHEMBL4052792, “3-Hydroxykynurenine, a Tryptophan Metabolite Generated during the Infection, Is Active Against Trypanosoma cruzi” (ACS Med Chem Lett, 2017).)
